Assay results: ChEMBL document CHEMBL1687802, “An RpoB mutation confers dual heteroresistance to daptomycin and vancomycin in Staphylococcus aureus” (2010)
Values after ≈ are worked out from the molar mass of the structure shown.

Tests used:
Staphylococcus aureus [1] = assay: Antimicrobial activity against vancomycin-intermediate Staphylococcus aureus MU50-PR selected at 4 mg/L of compound by Etest method
Staphylococcus aureus [2] = assay: Antimicrobial activity against methicillin-resistant Staphylococcus aureus 10*3d1 harboring hypothetical protein SA1826 14E mutant gene after 24 hrs by Etest method; type: functional; conditions: 10*3d1, 24 h
In short: (§1)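 Etest MICs (daptomycin, vancomycin, oxacillin, rifampin) on Mueller-Hinton agar, with the daptomycin medium supplemented with 50 mg/liter Ca2+. Plates were swabbed from a 0.5 McFarland suspension, strips were applied 10 min later, and plates were read after 24 h at 37°C. Strains were pKOR1 allelic-replacement mutants or revertants of N315ΔIP (mecI-inactivated, beta-lactamase plasmid cured) or 10*3d1, grown in BHI broth at 37°C.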

Staphylococcus aureus [3] = assay: Antimicrobial activity against methicillin-resistant Staphylococcus aureus 10*3d1 harboring hypothetical protein SA1826 14A(-) and rpoB 621E mutant gene after 24 hrs by Etest method; type: functional; conditions: 10*3d1, 24 h; in short: as §1
Staphylococcus aureus [4] = assay: Antimicrobial activity against methicillin-resistant Staphylococcus aureus 10*3d1 harboring hypothetical protein SA1826 14A mutant gene after 24 hrs by Etest method; type: functional; conditions: 10*3d1, 24 h; in short: as §1
Staphylococcus aureus [5] = assay: Antimicrobial activity against vancomycin-intermediate Staphylococcus aureus MI-PR selected at 4 mg/L of compound by Etest method
Staphylococcus aureus [6] = assay: Antimicrobial activity against vancomycin-intermediate Staphylococcus aureus MI by Etest method; type: functional
Staphylococcus aureus [7] = assay: Antimicrobial activity against methicillin-resistant Staphylococcus aureus 10*3d1 harboring hypothetical protein SA1826 14A mutant and rpoB 621A mutant after 24 hrs by Etest method; type: functional; conditions: 10*3d1, 24 h; in short: as §1
Staphylococcus aureus [8] = assay: Antimicrobial activity against methicillin-resistant Staphylococcus aureus N315deltaIP harboring hypothetical protein SA1826 14E mutant gene after 24 hrs by Etest method; type: functional; in short: as §1
Staphylococcus aureus [9] = assay: Antimicrobial activity against vancomycin-intermediate Staphylococcus aureus MI-P84 selected at 4 mg/L of compound by Etest method
Staphylococcus aureus [10] = assay: Antimicrobial activity against methicillin-resistant Staphylococcus aureus N315deltaIP after 24 hrs by Etest method; type: functional; in short: as §1
Staphylococcus aureus [11] = assay: Antimicrobial activity against methicillin-resistant Staphylococcus aureus 10*3d1 harboring rpoB 621E mutation after 24 hrs by Etest method; conditions: 10*3d1, 24 h
Staphylococcus aureus [12] = assay: Antimicrobial activity against vancomycin-intermediate Staphylococcus aureus MU50 by Etest method; type: functional
Staphylococcus aureus [13] = assay: Antimicrobial activity against methicillin-resistant Staphylococcus aureus N315deltaIP harboring rpoB 621A mutant after 24 hrs by Etest method
Staphylococcus aureus [14] = assay: Antimicrobial activity against methicillin-resistant Staphylococcus aureus N315deltaIP harboring hypothetical protein SA1826 14A mutant after 24 hrs by Etest method; type: functional; in short: as §1
Staphylococcus aureus [15] = assay: Antimicrobial activity against vancomycin-intermediate Staphylococcus aureus MU50-P35 selected at 4 mg/L of compound by Etest method
Staphylococcus aureus [16] = assay: Antimicrobial activity against methicillin-resistant Staphylococcus aureus N315deltaIP harboring rpoB A621E mutant gene after 24 hrs by Etest method; type: functional; in short: as §1
Staphylococcus aureus [17] = assay: Antimicrobial activity against vancomycin-intermediate Staphylococcus aureus MU50-PR selected at 4 mg/L of vancomycin by Etest method; type: functional
Staphylococcus aureus [18] = assay: Antimicrobial activity against vancomycin-susceptible Staphylococcus aureus MU50-P35 by Etest method
Staphylococcus aureus [19] = assay: Antimicrobial activity against vancomycin-intermediate Staphylococcus aureus MI-PR selected at 4 mg/L of vancomycin by Etest method; type: functional
Staphylococcus aureus [20] = assay: Antimicrobial activity against vancomycin-susceptible Staphylococcus aureus MI-P84 by Etest method

Row | Compound | MIC (Staphylococcus aureus [1]) [µg/mL] | MIC (Staphylococcus aureus [2]) [µg/mL] | MIC (Staphylococcus aureus [3]) [µg/mL] | MIC (Staphylococcus aureus [4]) [µg/mL] | MIC (Staphylococcus aureus [5]) [µg/mL] | MIC (Staphylococcus aureus [6]) [µg/mL] | MIC (Staphylococcus aureus [7]) [µg/mL] | MIC (Staphylococcus aureus [8]) [µg/mL] | MIC (Staphylococcus aureus [9]) [µg/mL] | MIC (Staphylococcus aureus [10]) [µg/mL] | MIC (Staphylococcus aureus [11]) [µg/mL] | MIC (Staphylococcus aureus [12]) [µg/mL] | MIC (Staphylococcus aureus [13]) [µg/mL] | MIC (Staphylococcus aureus [14]) [µg/mL] | MIC (Staphylococcus aureus [15]) [µg/mL] | MIC (Staphylococcus aureus [16]) [µg/mL] | MIC (Staphylococcus aureus [17]) [µg/mL] | MIC (Staphylococcus aureus [18]) [µg/mL] | MIC (Staphylococcus aureus [19]) [µg/mL] | MIC (Staphylococcus aureus [20]) [µg/mL]
1 | CN[C@H](CC(C)C)C(=O)N[C@H]1C(=O)N[C@@H](CC(N)=O)C(=O)N[C@H]2C(=O)N[C@H]3C(=O)N[C@H](C(=O)N[C@H](C(=O)O)c4cc(O)cc(O)c4-c4cc3ccc4O)[C@H](O)c3ccc(c(Cl)c3)Oc3cc2cc(c3O[C@@H]2O[C@H](CO)[C@@H](O)[C@H](O)[C@H]2O[C@H]2C[C@](C)(N)[C@H](O)[C@H](C)O2)Oc2ccc(cc2Cl)[C@H]1O [VANCOMYCIN] | 6 (≈ 4.14 µM) | 3 (≈ 2.07 µM) | 3 (≈ 2.07 µM) | 3 (≈ 2.07 µM) | 6 (≈ 4.14 µM) | 7 (≈ 4.83 µM) | 0.75 (≈ 0.518 µM) | 0.5 (≈ 0.345 µM) | 1 (≈ 0.69 µM) | 0.5 (≈ 0.345 µM) | 3 (≈ 2.07 µM) | 6 (≈ 4.14 µM) | 0.25 (≈ 0.173 µM) | 0.5 (≈ 0.345 µM) | 2 (≈ 1.38 µM) | 3 (≈ 2.07 µM) | – | – | – | –
2 | CO[C@H]1/C=C/O[C@@]2(C)Oc3c(C)c(O)c4c(O)c(c(/C=N/N5CCN(C)CC5)c(O)c4c3C2=O)NC(=O)/C(C)=C\C=C\[C@H](C)[C@H](O)[C@@H](C)[C@@H](O)[C@@H](C)[C@H](OC(C)=O)[C@@H]1C [RIFAMPIN] | – | 0.006 (≈ 0.00729 µM) | 0.006 (≈ 0.00729 µM) | 0.006 (≈ 0.00729 µM) | – | – | 0.006 (≈ 0.00729 µM) | 0.006 (≈ 0.00729 µM) | – | 0.006 (≈ 0.00729 µM) | 0.006 (≈ 0.00729 µM) | – | 0.006 (≈ 0.00729 µM) | 0.006 (≈ 0.00729 µM) | – | 0.006 (≈ 0.00729 µM) | – | – | – | –
3 | Cc1onc(-c2ccccc2)c1C(=O)N[C@@H]1C(=O)N2[C@@H]1SC(C)(C)[C@@H]2C(=O)O [OXACILLIN] | – | > 256 | > 256 | > 256 | – | – | > 256 | > 256 | – | 48 (≈ 120 µM) | > 256 | – | > 256 | > 256 | – | > 256 | – | – | – | –
4 | CCCCCCCCCC(=O)N[C@@H](Cc1c[nH]c2ccccc12)C(=O)N[C@H](CC(N)=O)C(=O)N[C@@H](CC(=O)O)C(=O)N[C@@H]1C(=O)NCC(=O)N[C@@H](CCCN)C(=O)N[C@@H](CC(=O)O)C(=O)N[C@H](C)C(=O)N[C@@H](CC(=O)O)C(=O)NCC(=O)N[C@H](CO)C(=O)N[C@@H]([C@H](C)CC(=O)O)C(=O)N[C@@H](CC(=O)c2ccccc2N)C(=O)O[C@@H]1C | – | 1.5 (≈ 0.926 µM) | 1.5 (≈ 0.926 µM) | 1.5 (≈ 0.926 µM) | – | 2 (≈ 1.23 µM) | 0.25 (≈ 0.154 µM) | 0.25 (≈ 0.154 µM) | – | 0.38 (≈ 0.234 µM) | 2 (≈ 1.23 µM) | 2 (≈ 1.23 µM) | 0.25 (≈ 0.154 µM) | 0.25 (≈ 0.154 µM) | – | 1.5 (≈ 0.926 µM) | 2 (≈ 1.23 µM) | 0.5 (≈ 0.309 µM) | 2 (≈ 1.23 µM) | 0.5 (≈ 0.309 µM)
